The target of this experiment is Mitochondrial complex I; NADH oxidoreductase (Bos taurus, UniProt P25708+P52505). As to the kind of experiment: Inhibition of NADH-ubiquinone oxidoreductase assessed as NADH oxidase activity in bovine heart submitochondrial particles. An outline of the steps:
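Bovine heart submitochondrial particles (sonicated mitochondria isolated by differential centrifugation) in air-saturated 75 mM sodium potassium phosphate, pH 7.4, with 1 mM each EDTA and MgCl2, at 30 °C and 42–219 µg/mL protein. Compounds added in methanol (≤2% v/v) and preincubated 4 min. The reaction is started with 0.16 mM NADH (final). Oxidation is followed over 4 min as A340 decrease. Means of 2–4 independent experiments.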

Chain of Mitochondrial complex I; NADH oxidoreductase (P25708 21-464 limits assumed, other chains not shown): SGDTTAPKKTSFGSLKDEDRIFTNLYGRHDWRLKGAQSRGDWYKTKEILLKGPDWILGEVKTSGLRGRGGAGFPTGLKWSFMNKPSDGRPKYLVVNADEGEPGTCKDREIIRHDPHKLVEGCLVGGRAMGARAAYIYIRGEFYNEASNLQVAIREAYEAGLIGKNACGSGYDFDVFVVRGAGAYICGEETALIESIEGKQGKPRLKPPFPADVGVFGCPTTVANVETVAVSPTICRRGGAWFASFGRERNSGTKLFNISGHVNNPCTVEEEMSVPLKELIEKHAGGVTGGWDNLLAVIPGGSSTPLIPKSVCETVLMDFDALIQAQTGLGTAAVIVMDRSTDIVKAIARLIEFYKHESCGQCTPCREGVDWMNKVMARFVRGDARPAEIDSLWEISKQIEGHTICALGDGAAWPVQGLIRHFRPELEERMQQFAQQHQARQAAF

One may read the IC50 as the concentration that gives 50% inhibition. As to `CCCC1(O)C(=O)C(C)C(=O)N=C1C=CC(C)C/C=C/C(C)C` (configuration not stated) [IROMYCIN E], the IC50 was over 25.3 µM.
As to `CCCC1C(=O)C(C)(O)C(=O)N=C1C=CC(C)C/C=C/C(C)C` (configuration not stated) [IROMYCIN F], the IC50 was over 25.3 µM.

Values taken from BindingDB's records for doi:10.1016/j.bmc.2007.11.023 (2008).
